Columns and labels:
[1] = biological target: T1, Delta-type opioid receptor (Homo sapiens, UniProt P41143); assay: Displacement of [3H]DPDPE from delta opioid receptor (unknown origin) transfected into HEK293 cells at 10 uM by microplate scintillation counting; type: cell-based
Procedure, shortened: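 HEK293 cells stably expressing the δ opioid receptor were kept in DMEM with 0.2 mg/mL G418. Compound at 10 μM (triplicate dilutions) was incubated with 0.99 nM [3H]-DPDPE and 20 μg membrane for 60 min in 50 mM Tris-HCl, pH 7.4. Bound label was collected by GF/B filtration. Nonspecific binding was defined with 10 μM DPDPE. Results are given as % displacement.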

[2] = biological target: T1, Delta-type opioid receptor; assay: Displacement of [3H]DPDPE from delta opioid receptor (unknown origin) transfected into HEK293 cells by microplate scintillation counting; type: cell-based
[3] = biological target: Cannabinoid receptor 1 (Homo sapiens) (UniProt P21554); assay: Displacement of [3H]-CP55940 from human CB1 receptor transfected into HEK293 cells at 10 uM by microplate scintillation counting; type: cell-based
Procedure, shortened: (§1)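 HEK293 cells stably expressing cloned human CB1 or CB2 were grown in DMEM/F-12 with 0.5 mg/mL G418. Membranes were made by sonication and differential centrifugation. Compound at 10 μM (independent triplicate dilutions) was incubated with [3H]-CP 55,940, at 1.6975 nM for CB1 or 1.959 nM for CB2. Membrane was 5 μg for CB1 or 1 μg for CB2. Incubation was 90 min at 37 °C in Tris/EDTA/NaCl/0.2% BSA, pH 7.4. Bound label was collected on GF/C filters. Nonspecific binding was defined with 10 μM CP-55,940. Results are given as % displacement.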

[4] = biological target: Cannabinoid receptor 2 (Homo sapiens) (UniProt P34972); assay: Displacement of [3H]-CP55940 from human CB2 receptor transfected into HEK293 cells at 10 uM by microplate scintillation counting; type: cell-based; procedure, shortened: as §1
[5] = biological target: T1, Delta-type opioid receptor; assay: Agonist activity at human delta opioid receptor transfected into HEK293 cells assessed as effect on [35S]-GTPgammaS binding at 300 uM; type: functional, cell-based
Procedure, shortened: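 Modified GTPγ[35S] functional assay. Tested at 300 μM. Binding is expressed as percent of the maximal GTPγ[35S] binding given by the full agonist DPDPE.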

Cannabinoid receptor 2 (Homo sapiens), sequence (P34972 whole entry): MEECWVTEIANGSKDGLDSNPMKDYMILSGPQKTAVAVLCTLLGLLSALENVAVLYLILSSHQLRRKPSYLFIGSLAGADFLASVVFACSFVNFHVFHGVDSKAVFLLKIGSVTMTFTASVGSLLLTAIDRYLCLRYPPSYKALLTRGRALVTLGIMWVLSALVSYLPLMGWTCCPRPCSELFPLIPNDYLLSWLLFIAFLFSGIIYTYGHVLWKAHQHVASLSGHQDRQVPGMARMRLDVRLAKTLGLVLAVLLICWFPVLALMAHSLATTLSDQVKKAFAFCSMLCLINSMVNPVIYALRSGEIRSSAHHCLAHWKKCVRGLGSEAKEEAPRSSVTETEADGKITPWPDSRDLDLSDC
Cannabinoid receptor 1 (Homo sapiens), sequence (P21554 whole entry): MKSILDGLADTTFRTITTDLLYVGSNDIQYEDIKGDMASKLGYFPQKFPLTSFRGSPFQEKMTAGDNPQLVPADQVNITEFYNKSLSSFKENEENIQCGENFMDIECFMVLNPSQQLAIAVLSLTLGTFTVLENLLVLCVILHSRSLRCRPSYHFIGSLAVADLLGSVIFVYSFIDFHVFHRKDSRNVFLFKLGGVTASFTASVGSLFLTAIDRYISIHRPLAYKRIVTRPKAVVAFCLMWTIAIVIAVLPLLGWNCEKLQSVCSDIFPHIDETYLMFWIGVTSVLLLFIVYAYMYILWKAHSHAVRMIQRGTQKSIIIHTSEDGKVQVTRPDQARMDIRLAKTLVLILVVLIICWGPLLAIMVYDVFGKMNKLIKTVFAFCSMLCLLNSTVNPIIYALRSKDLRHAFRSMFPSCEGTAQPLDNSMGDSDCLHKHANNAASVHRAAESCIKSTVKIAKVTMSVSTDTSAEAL
T1 sequence (P41143 whole entry): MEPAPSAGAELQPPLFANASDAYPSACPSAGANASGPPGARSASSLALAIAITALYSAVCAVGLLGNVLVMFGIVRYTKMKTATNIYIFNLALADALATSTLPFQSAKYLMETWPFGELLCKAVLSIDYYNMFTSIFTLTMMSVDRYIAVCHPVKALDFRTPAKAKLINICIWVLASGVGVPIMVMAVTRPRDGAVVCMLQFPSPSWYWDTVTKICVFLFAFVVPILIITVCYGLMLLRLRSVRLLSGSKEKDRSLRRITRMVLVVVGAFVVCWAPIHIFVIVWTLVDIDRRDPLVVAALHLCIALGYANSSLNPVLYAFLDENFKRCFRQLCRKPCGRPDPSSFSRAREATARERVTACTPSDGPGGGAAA

| Activity [1] | Ki [2] | Activity [3] | Activity [4] | Activity [5] | Compound |
| --- | --- | --- | --- | --- | --- |
| 31.6% | > 26 µM | 1.7% | 8.3% | 88% | COc1ccc(-c2cc(=O)c3c(O)c(OC)c(OC)cc3o2)cc1 [SALVIGENIN] |
| 79.9% | 8.4 µM | 19.3% | 13.5% | 48% | COc1ccc(-c2cc(=O)c3c(O)c(OC)c(O)cc3o2)cc1 [PECTOLINARIGENIN] |
| 86% | 3.1 µM | 3% | 4.2% | 32% | COc1ccc(-c2cc(=O)c3c(O)c(OC)c(OC)cc3o2)cc1OC |
| 19.9% |  | 0.3% | 12.5% |  | COc1ccc(-c2cc(=O)c3c(O)c(OC)c(O)cc3o2)cc1OC |

— ChEMBL document CHEMBL3585296, “Flavonoids from Perovskia atriplicifolia and Their in Vitro Displacement of the Respective Radioligands for Human Opioid and Cannabinoid Receptors” (J Nat Prod, 2015)
